Source: ChEMBL document CHEMBL5380847, “Expanding the Paradigm of Structure-Based Drug Design: Molecular Dynamics Simulations Support the Development of New Pyridine-Based Protein Kinase C-Targeted Agonists” (J Med Chem, 2023)
Activity calls are given as the source filed them. The rule behind the calls is not given here.

Tests used:
[1] = biological target: Protein kinase C alpha type (Homo sapiens) (UniProt P17252); experiment: Displacement of [3H]-PDBu-from full length human recombinant PKCalpha expressed in baculovirus infected Sf9 cells incubated for 10 mins by microbeta liquid scintillation counter analysis; settings: filed as agonist, dose 1-30 µM
[2] = tested on: Fibroblast of cardiac tissue; experiment: Effect on PKCalpha expression level in neonatal mouse Cardiac fibroblast cells at 10 uM measured for 24 hrs by Western blot analysis; assay type: functional, cell-based
Summary of the method: (§1)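 Neonatal mouse cardiac fibroblasts were treated with 10 μM compound for 24 h and then lysed. Total protein was extracted, and PKCα, -δ and -ϵ levels were analysed by Western blotting. Levels were normalized to vehicle control (0.1% DMSO). Values are mean + SEM of N = 3 independent experiments.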

Cardiac fibroblast = experiment: Inhibition of PKC-mediated ERK1/2 phosphorylation in neonatal mouse Cardiac fibroblast cells incubated for 30 mins in presence of PKC inhibitor Go6983 by Alphalisa analysis; assay type: cell-based
Summary of the method: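 Neonatal mouse cardiac fibroblasts were pretreated, or not, with the PKC inhibitor Gö6983 (1 μM). Cells were then exposed for 30 min to compounds at 10 μM (PMA at 10 nM). Total and phospho-ERK1/2 in lysates were quantified by Alpha technology and normalized to DMSO control. Values are mean + SEM (N = 3), analysed by randomized block ANOVA with Dunnett's post hoc test.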

DU-145 = experiment: Anticancer activity against human DU-145 cells assessed as reduction in cell viability at 0.03 to 30 uM measured after 24 hrs by MTT assay; assay type: functional, cell-based; settings: dose 0.03-30 µM
Summary of the method: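 DU145 human prostate cancer cells were exposed for 24 h to compounds at 0.3, 3.0 and 30 μM, with 0.03 μM added for the reference. Viability was read by MTT and expressed as percent of vehicle control (0.1% DMSO). Values are mean + SEM of N = 3–4 independent experiments.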

[3] = tested on: Fibroblast of cardiac tissue; experiment: Effect on PKCepsilon expression level in neonatal mouse Cardiac fibroblast cells at 10 uM measured for 24 hrs by Western blot analysis; assay type: functional, cell-based
Summary of the method: as §1

[4] = tested on: Fibroblast of cardiac tissue; experiment: Effect on PKCdelta expression level in neonatal mouse Cardiac fibroblast cells at 10 uM measured for 24 hrs by Western blot analysis; assay type: functional, cell-based
Summary of the method: as §1

[5] = biological target: Protein kinase C alpha type (Homo sapiens) (UniProt P17252); experiment: Displacement of [3H]-PDBu-from full length human recombinant PKCalpha expressed in baculovirus infected Sf9 cells at 1 to 30 uM incubated for 10 mins by microbeta liquid scintillation counter analysis; settings: dose 1-30 µM

SMILES	Activity [1]	Activity [2]	inhibition (Cardiac fibroblast)	Activity (DU-145)	Activity [3]	Activity [4]	Activity [5]
CN(Cc1cccc(C(F)(F)F)c1)C(=O)c1cc(CO)cc(C(=O)N(C)Cc2cccc(C(F)(F)F)c2)n1	Dose-Dependent Effect	inactive	Active	inactive	inactive	inactive	
O=C(OCc1cccc(C(F)(F)F)c1)c1cc(CO)cc(C(=O)OCc2cccc(C(F)(F)F)c2)c1		inactive	Active		inactive	inactive	
CCCCC(CC)OC(=O)c1cc(CO)cc(C(=O)OC(CC)CCCC)n1 (stereo unspecified)	Dose-Dependent Effect			inactive		inactive	
O=C(OCc1cccc(C(F)(F)F)c1)c1cc(CO)cc(C(=O)OCc2cccc(C(F)(F)F)c2)n1				inactive			inactive
CCCCCCCCNC(=O)c1cc(CO)cc(C(=O)NCCCCCCCC)n1				inactive			
